Like-named read-outs stand apart in the source and are kept apart here.
Columns and labels:
hCB2 = hCB2 (Homo sapiens, UniProt P34972); experiment: Radioligand binding; details: hCB2-HEK membranes
rCB1 = rCB1 (Rattus norvegicus, UniProt P20272); experiment: Radioligand binding; details: for Ki: cis photoisomer (irradiated with 366 nm UV light), rat brain membranes, 0.6 nM [3H]CP55940; for CB1 trans/cis ratio: ratio Ki(trans)/Ki(cis) at CB1
[1] = format: physicochemical; details: for cis form at photostationary state: UV light at 366 nm, quantified by HPLC
In short: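 Photostationary states measured by UV/vis spectroscopy in 10 mm path cuvettes. Cis form produced by 366 nm irradiation; trans form by 454 nm blue light. HPLC chromatograms track isomer distribution at each stationary state. Repeated switching cycles check for photofatigue. Thermal stability of the cis form followed over >3 h in buffer pH 7.4 at 37 °C.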

hCB1 = hCB1 (Homo sapiens, UniProt P21554); format: cell-based
Chain of hCB1 (P21554 whole entry): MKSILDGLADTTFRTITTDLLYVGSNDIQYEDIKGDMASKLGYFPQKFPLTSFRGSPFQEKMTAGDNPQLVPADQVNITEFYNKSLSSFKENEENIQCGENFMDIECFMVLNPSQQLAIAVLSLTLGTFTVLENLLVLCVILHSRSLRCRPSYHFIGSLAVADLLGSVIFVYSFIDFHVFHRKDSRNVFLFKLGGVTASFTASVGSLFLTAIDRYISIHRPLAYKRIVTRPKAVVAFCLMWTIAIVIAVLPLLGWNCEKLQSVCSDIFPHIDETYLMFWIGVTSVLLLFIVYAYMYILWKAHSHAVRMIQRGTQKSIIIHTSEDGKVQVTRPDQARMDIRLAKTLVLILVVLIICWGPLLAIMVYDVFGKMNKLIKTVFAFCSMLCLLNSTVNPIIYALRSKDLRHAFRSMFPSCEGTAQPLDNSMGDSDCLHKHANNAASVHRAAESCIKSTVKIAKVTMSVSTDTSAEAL
In short: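 CHO-K1 cells express hCB1 coupled through Gαq16, so receptor activation gives intracellular calcium mobilization. Calcium flux is monitored with calcium-5 fluorescent dye on an automated fluorescence plate reader. Antagonist apparent affinity (Ke) is derived from the functional response.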

Chain of hCB2 (P34972 whole entry): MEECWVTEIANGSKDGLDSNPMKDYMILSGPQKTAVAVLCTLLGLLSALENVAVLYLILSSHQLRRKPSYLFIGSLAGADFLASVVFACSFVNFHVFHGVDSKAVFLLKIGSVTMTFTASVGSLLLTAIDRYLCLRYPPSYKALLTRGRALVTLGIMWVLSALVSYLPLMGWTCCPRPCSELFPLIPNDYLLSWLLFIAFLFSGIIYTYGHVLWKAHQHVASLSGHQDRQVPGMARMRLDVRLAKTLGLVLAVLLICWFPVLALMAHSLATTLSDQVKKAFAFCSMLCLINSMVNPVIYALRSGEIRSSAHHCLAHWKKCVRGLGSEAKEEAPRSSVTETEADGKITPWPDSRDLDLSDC
Chain of rCB1 (P20272 whole entry): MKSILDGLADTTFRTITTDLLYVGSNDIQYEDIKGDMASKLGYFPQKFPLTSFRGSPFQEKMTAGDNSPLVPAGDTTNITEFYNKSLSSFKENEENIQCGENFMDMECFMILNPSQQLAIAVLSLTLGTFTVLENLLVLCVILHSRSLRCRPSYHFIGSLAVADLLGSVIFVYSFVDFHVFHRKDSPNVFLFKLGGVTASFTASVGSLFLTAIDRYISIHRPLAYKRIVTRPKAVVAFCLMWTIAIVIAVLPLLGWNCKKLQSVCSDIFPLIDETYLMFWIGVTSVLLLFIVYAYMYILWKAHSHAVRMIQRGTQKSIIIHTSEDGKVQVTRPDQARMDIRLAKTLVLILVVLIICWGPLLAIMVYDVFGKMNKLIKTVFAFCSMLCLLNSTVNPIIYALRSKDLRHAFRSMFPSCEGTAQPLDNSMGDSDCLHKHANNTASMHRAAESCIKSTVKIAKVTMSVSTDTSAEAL

Structure (SMILES)	[3H]CP55950 displ at 10 μM (CB2) (hCB2; cis photoisomer (366 nm))	[3H]CP55950 displ at 10 μM (CB2) (hCB2; trans photoisomer (454 nm))	Ki (rCB1; CB1 (Ki ± SD))	CB1 trans/cis ratio (rCB1)	cis form at photostationary state [1]	reversal in the photoconversion ([1]; after being stored in the dark for 2 h)	thermal stability ([1]; buffer pH 7.4, 37 °C)	Kb (hCB1)	Ki (rCB1; read-out: CB1 (Ki ± SD))	[3H]CP55950 displ at 10 μM (CB2) (hCB2; reference compound, no photoisomer)
Cc1c(C(=O)NN2CCCCC2)nn(-c2ccc(Cl)cc2Cl)c1/N=N/c1ccccc1 [9a, 1-(2,4-Dichlorophenyl)-4-methyl-5-[(E)-2-phenyldiazen-1-yl]-N-(piperidin-1-yl)-1H-pyrazole-3-carboxamide]	14%	51%	0.461 ± 0.337 µM	1.0	–	–	–	–	–	–
Cc1c(C(=O)NN2CCCCC2)nn(-c2ccc(Cl)cc2Cl)c1/N=N/c1cccc(Cl)c1Cl [9b, 1-(2,4-Dichlorophenyl)-4-methyl-5-[(E)-2-(2,3-dichlorophenyl)diazen-1-yl]-N-(piperidin-1-yl)-1H-pyrazole-3-carboxamide]	61%	81%	0.716 ± 0.026 µM	0.83	approximately 50%	–	–	–	–	–
Cc1c(C(=O)NN2CCCCC2)nn(-c2ccc(Cl)cc2Cl)c1/N=N/c1ccc(Cl)cc1Cl [9c, 1-(2,4-Dichlorophenyl)-5-[(E)-2-(2,4-dichlorophenyl)diazen-1-yl]-4-methyl-N-(piperidin-1-yl)-1H-pyrazole-3-carboxamide]	55%	62%	0.358 ± 0.062 µM	1.11	approximately 50%	45%	–	–	–	–
Cc1ccccc1/N=N/c1c(C)c(C(=O)NN2CCCCC2)nn1-c1ccc(Cl)cc1Cl [9d, 1-(2,4-Dichlorophenyl)-4-methyl-5-[(1E)-2-(2-methylphenyl)diazen-1-yl]-N-(piperidin-1-yl)pyrazole-3-carboxamide]	45%	68%	0.384 ± 0.04 µM	0.76	–	–	–	–	–	–
Cc1cccc(/N=N/c2c(C)c(C(=O)NN3CCCCC3)nn2-c2ccc(Cl)cc2Cl)c1 [9e, 1-(2,4-Dichlorophenyl)-4-methyl-5-[(1E)-2-(3-methylphenyl)diazen-1-yl]-N-(piperidin-1-yl)-1H-pyrazole-3-carboxamide]	46%	65%	0.679 ± 0.16 µM	0.60	–	–	–	–	–	–
Cc1c(/N=N/c2ccccc2)nn(-c2ccc(Cl)cc2Cl)c1-c1ccc(Cl)cc1 [14a, 5-(4-Chlorophenyl)-1-(2,4-dichlorophenyl)-4-methyl-3-[(E)-2-phenyldiazen-1-yl]-1H-pyrazole]	21%	<10%	0.249 ± 0.155 µM	2.16	–	–	–	–	–	–
Cc1c(/N=N/c2cccc(Cl)c2Cl)nn(-c2ccc(Cl)cc2Cl)c1-c1ccc(Cl)cc1 [14b, 5-(4-Chlorophenyl)-1-(2,4-dichlorophenyl)-3-[(E)-2-(2,3-dichlorophenyl)diazen-1-yl]-4-methyl-1H-pyrazole]	60%	31%	0.195 ± 0.063 µM	–	approximately 50%	–	–	–	–	–
Cc1c(C(=O)NCc2ccc(/N=N/c3ccccc3)cc2)nn(-c2ccc(Cl)cc2Cl)c1-c1ccc(Cl)cc1 [16a, 5-(4-Chlorophenyl)-1-(2,4-dichlorophenyl)-4-methyl-N-((4-[(1E)-2-phenyldiazen-1-yl]phenyl)methyl)-1H-pyrazole-3-carboxamide]	<10%	<10%	0.029 ± 0.0028 µM	–	–	–	> 3 h	~0.0853 µM	–	–
Cc1c(C(=O)NCc2cccc(/N=N/c3ccccc3)c2)nn(-c2ccc(Cl)cc2Cl)c1-c1ccc(Cl)cc1 [16b, 5-(4-Chlorophenyl)-1-(2,4-dichlorophenyl)-4-methyl-N-((3-[(1E)-2-phenyldiazen-1-yl]phenyl)methyl)pyrazole-3-carboxamide]	<10%	14%	–	1.23	–	–	–	–	0.311 ± 0.196 µM	–
Cc1c(C(=O)NCc2ccccc2/N=N/c2ccccc2)nn(-c2ccc(Cl)cc2Cl)c1-c1ccc(Cl)cc1 [16c, 5-(4-Chlorophenyl)-1-(2,4-dichlorophenyl)-4-methyl-N-((2-[(1E)-2-phenyldiazen-1-yl]phenyl)methyl)-1H-pyrazole-3-carboxamide]	14%	46%	–	1.58	–	–	–	–	0.142 ± 0.028 µM	–
Cc1c(C(=O)NCc2ccc(/N=N/c3ccc4c(c3)COC4)cc2)nn(-c2ccc(Cl)cc2Cl)c1-c1ccc(Cl)cc1 [16d, 5-(4-Chlorophenyl)-1-(2,4-dichlorophenyl)-N-((4-[(1E)-2-(1,3-dihydro-2-benzofuran-5-yl)diazen-1-yl]phenyl)methyl)-4-methyl-1H-pyrazole-3-carboxamide]	<10%	32%	0.221 ± 0.109 µM	2.72	–	–	–	–	–	–
Cc1c(C(=O)NN2CCCCC2)nn(-c2ccc(Cl)cc2Cl)c1-c1ccc(Cl)cc1 [rimonabant, reference compound]	–	–	–	–	–	–	–	–	–	<10%
